Laboratory results reported in publication PMC3180640 (Frontiers in Pharmacology, 2011).
Each block holds one compound with its values, some of them ahead of it.

How the values were obtained:
human wt-CFTR [1] = target: T1, human wt-CFTR (Homo sapiens, UniProt P13569); assay: Fluorescence assay of CFTR channel function; type: cell-based; details: FRT cells expressing wild-type CFTR, in the presence of 0.1 μmol/L forskolin
ΔF508-CFTR [2] = assay: Potentiation of ΔF508-CFTR; type: cell-based; details: ΔF508-CFTR versus wt-CFTR
human wt-CFTR [3] = target: T1, human wt-CFTR; type: cell-based
[4] = test system: mouse tracheal submucosal glands; assay: Measurement of individual submucosal gland fluid secretion in mouse trachea; details: 10 μmol/L osthole in serosal bathing solution
Procedure, shortened: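 Cranial segment of freshly excised mouse trachea mounted on a sponge, soaked in Krebs–Henseleit solution, mucosal side up in a humidified 5% CO2/95% air chamber at 37°C. Mucosa cleared with saline, nitrogen-dried, then covered with saline-saturated oil. Some tissues pre-incubated 30 min with 20 μmol/L CFTRinh-172. Gland droplets imaged by reflected-light microscopy after stimulation; secretion rate computed from droplet diameter assuming hemispherical shape.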

ΔF508-CFTR [5] = details: read-out: affinity in potentiating ΔF508-CFTR; ref Xu et al., 2008; cited from earlier work
rat colonic mucosa = assay: Short-circuit current assay on rat colonic mucosa; details: rat distal colonic mucosa

T1 sequence (P13569 whole entry): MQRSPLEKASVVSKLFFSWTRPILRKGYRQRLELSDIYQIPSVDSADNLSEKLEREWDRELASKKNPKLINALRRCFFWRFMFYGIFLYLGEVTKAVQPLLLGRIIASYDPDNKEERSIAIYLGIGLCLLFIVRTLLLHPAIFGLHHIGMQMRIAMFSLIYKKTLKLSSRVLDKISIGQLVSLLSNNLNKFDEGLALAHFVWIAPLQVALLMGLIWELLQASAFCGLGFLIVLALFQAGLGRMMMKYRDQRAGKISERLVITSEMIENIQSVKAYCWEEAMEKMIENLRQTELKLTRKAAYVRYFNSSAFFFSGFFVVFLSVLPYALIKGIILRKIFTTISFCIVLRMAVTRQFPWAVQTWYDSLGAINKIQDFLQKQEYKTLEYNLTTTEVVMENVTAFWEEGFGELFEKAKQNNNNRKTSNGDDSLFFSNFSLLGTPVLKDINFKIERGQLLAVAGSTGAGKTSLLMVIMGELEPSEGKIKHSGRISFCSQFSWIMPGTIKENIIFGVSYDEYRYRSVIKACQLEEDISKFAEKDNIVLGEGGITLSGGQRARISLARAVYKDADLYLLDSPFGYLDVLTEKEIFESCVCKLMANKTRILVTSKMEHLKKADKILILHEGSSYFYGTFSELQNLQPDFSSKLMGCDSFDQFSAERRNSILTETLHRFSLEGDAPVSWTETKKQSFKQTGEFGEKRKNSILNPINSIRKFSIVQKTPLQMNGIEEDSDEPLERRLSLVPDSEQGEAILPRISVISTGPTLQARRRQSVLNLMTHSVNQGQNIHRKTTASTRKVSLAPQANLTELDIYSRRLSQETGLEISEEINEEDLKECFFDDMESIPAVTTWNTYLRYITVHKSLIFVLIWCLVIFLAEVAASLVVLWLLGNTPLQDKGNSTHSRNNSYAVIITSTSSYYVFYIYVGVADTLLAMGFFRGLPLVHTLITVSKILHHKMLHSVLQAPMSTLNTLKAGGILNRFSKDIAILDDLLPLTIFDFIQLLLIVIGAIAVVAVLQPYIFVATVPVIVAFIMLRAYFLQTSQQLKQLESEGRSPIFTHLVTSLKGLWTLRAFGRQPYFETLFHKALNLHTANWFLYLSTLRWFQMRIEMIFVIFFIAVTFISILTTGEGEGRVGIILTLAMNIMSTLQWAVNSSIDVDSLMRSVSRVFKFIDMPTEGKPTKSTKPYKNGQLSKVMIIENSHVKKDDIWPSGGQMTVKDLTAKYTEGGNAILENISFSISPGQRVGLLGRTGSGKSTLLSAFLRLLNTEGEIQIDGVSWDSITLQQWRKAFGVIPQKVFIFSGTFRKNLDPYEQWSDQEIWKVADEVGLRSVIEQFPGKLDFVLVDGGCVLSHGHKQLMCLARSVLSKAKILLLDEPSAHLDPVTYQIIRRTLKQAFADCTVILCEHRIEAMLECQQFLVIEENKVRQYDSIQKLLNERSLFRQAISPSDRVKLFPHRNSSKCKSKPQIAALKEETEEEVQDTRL

SMILES: O=c1ccc2ccc3occc3c2o1 [isopsoralen]
stimulation of wt-CFTR-mediated I− influx (human wt-CFTR [1]): stimulated wt-CFTR-mediated I^− influx in a concentration-dependent way

Kd (human wt-CFTR [3]): < 0.05 µM
SMILES: COc1ccc2ccc(=O)oc2c1CC=C(C)C [osthole]
stimulation of wt-CFTR-mediated I− influx (human wt-CFTR [1]): stimulated wt-CFTR-mediated I^− influx in a concentration-dependent way
affinity in potentiating ΔF508-CFTR lower than in activating wt-CFTR (ΔF508-CFTR [2]): > 200 fold
increase of fluid secretion rate compared to the saline control [4]: 3.34 fold
Kd (ΔF508-CFTR [5]): ~10 µM

SMILES: CC(C)=CCOc1c2occc2cc2ccc(=O)oc12 [imperatorin]
stimulation of wt-CFTR-mediated I− influx (human wt-CFTR [1]): stimulated wt-CFTR-mediated I^− influx in a concentration-dependent way

block of coumarin-stimulated Cl− current (human wt-CFTR [3]; CFTRinh-172 at 20 μmol/L): completely blocked the activations
SMILES: O=C(O)c1ccc(/C=C2\SC(=S)N(c3cccc(C(F)(F)F)c3)C2=O)cc1 [CFTRinh-172, reference compound]
effect on osthole-stimulated chloride secretion (rat colonic mucosa): completely abolished the osthole-stimulated chloride secretion

SMILES: COc1cc2ccc(=O)oc2cc1OC [scoparone]
stimulation of wt-CFTR-mediated I− influx (human wt-CFTR [1]): stimulated wt-CFTR-mediated I^− influx in a concentration-dependent way
